In test [1] the target is T1, Melanocortin receptor 3 (Homo sapiens, UniProt P41968). Put plainly: Agonist activity at EYFP-fused human MC3R expressed in HEK293 cells after 16 to 20 hrs by CRE-driven reporter assay. Type of test: functional, cell-based. The method, boiled down:
(§1)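 HEK293 monoclonal lines carrying a single receptor/9×CRE-d2EYFP construct, selected with puromycin and FACS-sorted, kept in low-fluorescence DMEM. EYFP imaged with bright-field images, normalized to cell coverage, corrected for unstimulated cells and scaled to α-MSH maximum. Four-parameter fit constrained to minimum 0, at least three independent experiments.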

Test [2] has as its target T1, Melanocortin receptor 3. Nature of the test: Agonist activity at EYFP-fused human MC3R expressed in HEK293 cells after 16 to 20 hrs by CRE-driven reporter assay relative to alpha-MSH. Format: functional, cell-based. The method, boiled down:
as §1

Test [3] addresses T2, Melanocortin receptor 4 (Homo sapiens, UniProt P32245). Nature of the test: Agonist activity at EYFP-fused human MC4R expressed in HEK293 cells after 16 to 20 hrs by CRE-driven reporter assay. Format: functional, cell-based. In general terms: A reporter such as luciferase makes a cellular process visible.
Test [4] concerns the target T3, Melanocortin receptor 5 (Homo sapiens, UniProt P33032). Nature of the test: Agonist activity at EYFP-fused human MC5R expressed in HEK293 cells after 16 to 20 hrs by CRE-driven reporter assay. Type of test: functional, cell-based. The method, boiled down:
as §1

Test [5] has as its target T3, Melanocortin receptor 5. Nature of the test: Agonist activity at EYFP-fused human MC5R expressed in HEK293 cells after 16 to 20 hrs by CRE-driven reporter assay relative to alpha-MSH. Type of test: functional, cell-based. The method, boiled down:
as §1

For test [6], the target named is T2, Melanocortin receptor 4. Put plainly: Agonist activity at EYFP-fused human MC4R expressed in HEK293 cells assessed as increase in cAMP accumulation after 30 mins by luminescent enzymatic complementation based assay. Format: functional, cell-based.
The species entered for another test is Homo sapiens. Nature of the test: Selectivity ratio of EC50 for EYFP-fused human MC3R expressed in HEK293 cells to EC50 for EYFP-fused human MC4R expressed in HEK293 cells. Type of test: cell-based.

As usually defined, the EC50 is the concentration that produces a half-maximal response. In general, Emax refers to the size of the effect at its maximum, as opposed to the concentration needed.

T2 sequence (P32245 whole entry, the tested form may be a part): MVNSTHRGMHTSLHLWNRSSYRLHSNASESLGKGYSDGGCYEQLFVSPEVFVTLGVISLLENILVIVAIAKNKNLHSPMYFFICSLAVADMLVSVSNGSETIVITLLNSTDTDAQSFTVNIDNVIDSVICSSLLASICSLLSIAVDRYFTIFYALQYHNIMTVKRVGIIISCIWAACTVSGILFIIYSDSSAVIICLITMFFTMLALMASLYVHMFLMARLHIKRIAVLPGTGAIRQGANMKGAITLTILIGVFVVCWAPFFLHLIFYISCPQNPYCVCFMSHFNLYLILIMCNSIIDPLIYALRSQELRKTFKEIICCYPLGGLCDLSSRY
T1 sequence (P41968 whole entry, the tested form may be a part): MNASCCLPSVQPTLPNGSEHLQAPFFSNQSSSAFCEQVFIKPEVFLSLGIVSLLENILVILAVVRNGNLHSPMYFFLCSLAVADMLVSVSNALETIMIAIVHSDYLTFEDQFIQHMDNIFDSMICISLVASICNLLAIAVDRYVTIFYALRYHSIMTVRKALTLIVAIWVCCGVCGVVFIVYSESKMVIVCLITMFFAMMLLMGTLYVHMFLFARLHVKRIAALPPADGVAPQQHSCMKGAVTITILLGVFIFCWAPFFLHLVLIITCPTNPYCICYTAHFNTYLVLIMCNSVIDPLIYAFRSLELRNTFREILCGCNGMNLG
T3 sequence (P33032 whole entry, the tested form may be a part): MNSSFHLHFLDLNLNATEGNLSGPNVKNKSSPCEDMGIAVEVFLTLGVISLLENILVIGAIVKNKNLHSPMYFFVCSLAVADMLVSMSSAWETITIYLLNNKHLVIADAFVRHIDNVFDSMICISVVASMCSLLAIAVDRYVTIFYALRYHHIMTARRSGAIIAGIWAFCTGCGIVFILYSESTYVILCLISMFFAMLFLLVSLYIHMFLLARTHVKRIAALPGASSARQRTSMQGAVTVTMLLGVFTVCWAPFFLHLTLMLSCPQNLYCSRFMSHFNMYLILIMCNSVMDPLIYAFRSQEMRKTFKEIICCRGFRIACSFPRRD

For `CSCC[C@H](NC(=O)[C@@H]1Cc2cn(nn2)C[C@H](NC(=O)[C@@H](N)CCCCN)C(=O)N[C@@H](Cc2cnc[nH]2)C(=O)N[C@H](Cc2ccccc2)C(=O)N[C@@H](CCCNC(=N)N)C(=O)N[C@@H](Cc2c[nH]c3ccccc23)C(=O)N1)C(=O)O`, the EC50 is 123 nM at Melanocortin receptor 3 [1], 1.8 nM at Melanocortin receptor 4 [3], 299 nM on Melanocortin receptor 5 [4] and 9.2 nM at Melanocortin receptor 4 [6]. The results for the Emax on Melanocortin receptor 3 [2] and at Melanocortin receptor 5 [5] were 105% and 120%, respectively. For the same molecule, the Ratio EC50 in the test filed under Homo sapiens was found to be 70.

Source of the values: ChEMBL document CHEMBL4028868, “Click-Chemistry-Mediated Synthesis of Selective Melanocortin Receptor 4 Agonists” (J Med Chem, 2017).
